Among the data in ChEMBL document CHEMBL1795235, “Quercetin diacylglycoside analogues showing dual inhibition of DNA gyrase and topoisomerase IV as novel antibacterial agents” (J Med Chem, 2011) are MIC, IC50 and Ratio values, retold here.

Converted amounts (≈) assume the structure as drawn.

As a reminder, the MIC is the least concentration at which growth counts as inhibited. The low end stands for a more susceptible organism, the high end for a less susceptible organism. As a reminder, the IC50 is the midpoint of a concentration-inhibition curve.

Experiment [1] relates to Enterococcus. Description: Antibacterial activity against vancomycin resistant Enterococcus NCTC 12201 after 24 hrs by microdilution method. In kind it is functional. The settings on record: NCTC 12201, 24 h. The procedure, abridged: (§1)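 Broth microdilution in Mueller-Hinton broth with 0.85% NaCl, inoculum about 10^5 CFU per 100 μL. Compounds were diluted in water from 25.6 mg/mL stocks to final 2-fold series of 0.062–128 μg/mL. Plates were incubated 24 h at 35 °C. MIC was the lowest concentration at which all triplicate wells were clear, from three independent determinations.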
(Broth dilution looks for growth in wells or tubes with falling amounts of substance.)

Experiment [2] deals with Staphylococcus aureus. The experiment can be described thus: Antibacterial activity against methicillin-resistant Staphylococcus aureus OM584 after 24 hrs by microdilution method. The experiment is classed as functional. The settings on record: OM584, 24 h. The essentials:
as §1

A short description of experiment [3]: Inhibition of Staphylococcus aureus DNA Topoisomerase 4-mediated decatenation of kDNA after 30 mins by densitometry. The procedure, abridged: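 Purchased S. aureus topoIV, one unit with 200 ng kDNA, 37 °C, 30 min. Products resolved on 1.0% agarose in TAE. IC50 of decatenation from densitometry by interpolation equation, at least three determinations.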
Experiment [4] can be described thus: Inhibition of Escherichia coli DNA topoisomerase 4 subunit ParC/DNA topoisomerase 4 subunit ParE-mediated decatenation of kDNA by densitometry. The essentials: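 Purchased E. coli topoIV kit enzyme, one unit with 200 ng kDNA, 37 °C, 30 min. Buffer: 50 mM HEPES-KOH pH 7.6, 5 mM magnesium acetate, 100 mM potassium glutamate, 10 mM DTT, 1 mM ATP, 40% glycerol. Gel on 1.0% agarose in TAE. IC50 of decatenation from densitometry by interpolation equation, at least three determinations.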

The subject of experiment [5] is Staphylococcus aureus. Description: Antibacterial activity against methicillin-resistant Staphylococcus aureus OM481 after 24 hrs by microdilution method. The experiment is classed as functional. Conditions: OM481, 24 h. The essentials:
as §1

Experiment [6] concerns Staphylococcus aureus. Description: Antibacterial activity against methicillin-resistant Staphylococcus aureus COL after 24 hrs by microdilution method. In kind it is functional. The essentials:
as §1

The subject of a further experiment is Streptococcus pneumoniae. The experiment can be described thus: Antibacterial activity against Streptococcus pneumoniae R6 after 24 hrs by microdilution method. The experiment is classed as functional. The settings on record: R6, 24 h. The procedure, abridged:
(§2)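 Broth microdilution in Mueller-Hinton broth with 0.85% NaCl, inoculum about 10^5 CFU per 100 μL. Compounds diluted from 25.6 mg/mL stocks in water to 2-fold series, final 0.062–128 μg/mL. […] Three independent determinations.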

For experiment [7], the system named is Staphylococcus aureus. Description: Antibacterial activity against vancomycin-intermediate Staphylococcus aureus Mu50 after 24 hrs by microdilution method. In kind it is functional. The settings on record: Mu50, 24 h. The procedure, abridged:
as §1

For experiment [8], the system named is Staphylococcus aureus. The experiment can be described thus: Antibacterial activity against methicillin-susceptible Staphylococcus aureus 209P after 24 hrs by microdilution method. In kind it is functional. The essentials:
as §1

The test system of the next experiment is Escherichia coli. Description: Antibacterial activity against Escherichia coli K-12 after 24 hrs by microdilution method. In kind it is functional. The settings on record: K-12, 24 h. The essentials:
as §2

The test system of experiment [9] is Staphylococcus aureus. The experiment can be described thus: Antibacterial activity against methicillin-resistant Staphylococcus aureus N315 after 24 hrs by microdilution method. In kind it is functional. Conditions: N315, 24 h. The essentials:
as §1

Experiment [10] concerns Enterococcus. The experiment can be described thus: Antibacterial activity against vancomycin resistant Enterococcus FN-1 after 24 hrs by microdilution method. The experiment is classed as functional. The settings on record: FN-1, 24 h. The procedure, abridged: as §1
The next experiment relates to Pseudomonas aeruginosa. Description: Antibacterial activity against Pseudomonas aeruginosa PAO1 after 24 hrs by microdilution method. The settings on record: PAO1, 24 h. The experiment is classed as functional. The essentials: as §2
A short description of experiment [11]: Inhibition of Escherichia coli DNA gyrase assessed as inhibition of pBR322 supercoiling by densitometry. The procedure, abridged:
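One unit of E. coli gyrase with 0.5 μg relaxed pBR322 DNA, 37 °C, 30 min. Stopped with sucrose/EDTA dye, run on 1.0% agarose in TAE. IC50 from densitometry via log-interpolation equation.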

Experiment [12] relates to Enterococcus. Description: Ratio MIC for vancomycin to compound for vancomycin-resistant Enterococcus FN-1. In kind it is functional.

On to `Cc1ccc(CCC(=O)OC[C@H]2O[C@@H](Oc3c(-c4ccc(O)c(O)c4)oc4cc(O)cc(O)c4c3=O)[C@H](O)[C@@H](O)[C@H]2O)cc1`, for which the MIC in the experiment on Enterococcus [1] was 32 µg/mL (≈ 52.4 µM); in the experiment on Staphylococcus aureus [2], 16 µg/mL (≈ 26.2 µM); with Staphylococcus aureus [5] it was 16 µg/mL (≈ 26.2 µM); in the experiment with Staphylococcus aureus [6] it was 32 µg/mL (≈ 52.4 µM); against Streptococcus pneumoniae, 32 µg/mL (≈ 52.4 µM); in the experiment on Staphylococcus aureus [7], 16 µg/mL (≈ 26.2 µM). The MIC against Staphylococcus aureus [8] was 16 µg/mL (≈ 26.2 µM); against Escherichia coli, greater than 128 µg/mL; against Staphylococcus aureus [9], 16 µg/mL (≈ 26.2 µM); in the experiment with Enterococcus [10], 32 µg/mL (≈ 52.4 µM); in the experiment with Pseudomonas aeruginosa it was greater than 128 µg/mL. For the same compound, the values for the IC50 in experiment [3], in experiment [4] and in [11] were 2570 nM, 12000 nM and 1790 nM, respectively.
As for `O=C(CCc1ccc(F)cc1)Oc1cc(O)c2c(=O)c(OC(=O)CCc3ccc(F)cc3)c(-c3ccc(O)c(O)c3)oc2c1`, the MIC against Enterococcus [1] turned out to be 32 µg/mL (≈ 53.1 µM); in the experiment with Staphylococcus aureus [2] it was 16 µg/mL (≈ 26.6 µM); against Staphylococcus aureus [5], 16 µg/mL (≈ 26.6 µM); with Staphylococcus aureus [6], 32 µg/mL (≈ 53.1 µM); against Streptococcus pneumoniae, 32 µg/mL (≈ 53.1 µM); in the experiment on Staphylococcus aureus [7], 32 µg/mL (≈ 53.1 µM). Also, the minimal inhibitory concentration (MIC) worked out at 64 µg/mL (≈ 106 µM) in the experiment with Staphylococcus aureus [8]; 64 µg/mL (≈ 106 µM) in the experiment with Escherichia coli; 16 µg/mL (≈ 26.6 µM) in the experiment on Staphylococcus aureus [9]; 64 µg/mL (≈ 106 µM) in the experiment on Enterococcus [10]; 64 µg/mL (≈ 106 µM) in the experiment on Pseudomonas aeruginosa. For the same compound, the Ratio with Enterococcus [12] was determined as 2. The results for the IC50 in [3], in [4] and in [11] were 290 nM, 6760 nM and 720 nM, respectively.
For the compound `O=C(Cc1ccc(F)cc1)OC[C@H]1O[C@@H](Oc2c(-c3ccc(O)c(O)c3)oc3cc(O)cc(O)c3c2=O)[C@H](OC(=O)Cc2ccc(F)cc2)[C@@H](O)[C@H]1O`, the MIC in the experiment on Enterococcus [1] was 0.5 µg/mL (≈ 0.679 µM); against Staphylococcus aureus [2] it was 1 µg/mL (≈ 1.36 µM); in the experiment on Staphylococcus aureus [5] it was 1 µg/mL (≈ 1.36 µM); with Staphylococcus aureus [6], 8 µg/mL (≈ 10.9 µM); in the experiment on Streptococcus pneumoniae, 1 µg/mL (≈ 1.36 µM); in the experiment on Staphylococcus aureus [7], 1 µg/mL (≈ 1.36 µM). Further, the minimal inhibitory concentration (MIC) is 1 µg/mL (≈ 1.36 µM) in the experiment with Staphylococcus aureus [8]; greater than 128 µg/mL in the experiment on Escherichia coli; 1 µg/mL (≈ 1.36 µM) with Staphylococcus aureus [9]; 0.5 µg/mL (≈ 0.679 µM) against Enterococcus [10]; greater than 128 µg/mL in the experiment on Pseudomonas aeruginosa. For the same compound, the IC50 in [3] was determined as 460 nM; in [4], 10200 nM; in experiment [11] it was 1050 nM.
On to `CCOc1ccc(CCC(=O)OC[C@H]2O[C@@H](Oc3c(-c4ccc(O)c(O)c4)oc4cc(O)cc(O)c4c3=O)[C@H](OC(=O)CCc3ccc(OCC)cc3)[C@@H](O)[C@H]2O)cc1`, for which the MIC against Enterococcus [1] turned out to be 16 µg/mL (≈ 19.6 µM); against Staphylococcus aureus [2], 4 µg/mL (≈ 4.9 µM); against Staphylococcus aureus [5], 4 µg/mL (≈ 4.9 µM); against Staphylococcus aureus [6], 8 µg/mL (≈ 9.79 µM); in the experiment with Streptococcus pneumoniae, 8 µg/mL (≈ 9.79 µM); with Staphylococcus aureus [7], 8 µg/mL (≈ 9.79 µM). Further, the minimal inhibitory concentration (MIC) in the experiment with Staphylococcus aureus [8] is 8 µg/mL (≈ 9.79 µM); against Escherichia coli, greater than 128 µg/mL; against Staphylococcus aureus [9], 2 µg/mL (≈ 2.45 µM); against Enterococcus [10] it was 16 µg/mL (≈ 19.6 µM); against Pseudomonas aeruginosa it was greater than 128 µg/mL. In addition, the half-inhibitory concentration (IC50) was 2990 nM in experiment [3], greater than 12000 nM in experiment [4] and 5390 nM in experiment [11].
For `O=c1c(O[C@@H]2O[C@H](CO)[C@H](O)[C@H](O)[C@H]2O)c(-c2ccc(O)c(O)c2)oc2cc(O[C@@H]3O[C@H](CO)[C@H](O)[C@H](O)[C@H]3O)cc(O)c12`, the MIC in the experiment with Enterococcus [1], in the experiment with Staphylococcus aureus [2], with Staphylococcus aureus [5], against Staphylococcus aureus [6], against Streptococcus pneumoniae and against Staphylococcus aureus [7] was greater than 128 µg/mL in each case. Further, the minimal inhibitory concentration (MIC) was greater than 128 µg/mL in the experiment with Staphylococcus aureus [8]; 32 µg/mL (≈ 51.1 µM) with Escherichia coli; greater than 128 µg/mL with Staphylococcus aureus [9]; greater than 128 µg/mL against Enterococcus [10]; 32 µg/mL (≈ 51.1 µM) with Pseudomonas aeruginosa. For the same compound, the IC50 in [3] is 200 nM; in experiment [4], 5340 nM; in [11], 260 nM.
On to `CC(=O)OC[C@H]1O[C@@H](Oc2cc(O)c3c(=O)c(O[C@@H]4O[C@H](COC(C)=O)[C@H](OC(C)=O)[C@H](OC(C)=O)[C@H]4OC(C)=O)c(-c4ccc(O)c(O)c4)oc3c2)[C@H](OC(C)=O)[C@@H](OC(C)=O)[C@H]1OC(C)=O`, for which the minimal inhibitory concentration (MIC) is 64 µg/mL (≈ 66.5 µM) in the experiment on Enterococcus [1]; 128 µg/mL (≈ 133 µM) in the experiment on Staphylococcus aureus [2]; 128 µg/mL (≈ 133 µM) in the experiment with Staphylococcus aureus [5]; greater than 128 µg/mL with Staphylococcus aureus [6]; 128 µg/mL (≈ 133 µM) with Streptococcus pneumoniae; 128 µg/mL (≈ 133 µM) against Staphylococcus aureus [7]. Moreover, the minimal inhibitory concentration (MIC) is 128 µg/mL (≈ 133 µM) against Staphylococcus aureus [8]; greater than 128 µg/mL in the experiment on Escherichia coli; 128 µg/mL (≈ 133 µM) against Staphylococcus aureus [9]; 64 µg/mL (≈ 66.5 µM) with Enterococcus [10]; greater than 128 µg/mL against Pseudomonas aeruginosa. In addition, the Ratio in the experiment with Enterococcus [12] was 2.
